Laboratory results: the array DNA melting data of Ke et al. (doi:10.1101/2024.01.08.574731)

Legend:
[1] = folding enthalpy; higher = less favourable; fluorescence melt of hairpins on a sequencing array, two-state fit; settings: sodium 0.088 M
How it was run: (§1)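 Cy3 fluorescence of library hairpins on a sequenced MiSeq flow cell, with annealed Cy3 and quencher oligos, was imaged in 50 mM Na-HEPES pH 8.0, 25 mM NaCl in 2.5 °C steps up to 60 °C. Signals were normalised to pre-quench Cy3 and to control variants. Melting temperature and folding enthalpy came from bootstrapped two-state fits, inverse-variance combined over four replicates. Fitted temperatures were raised by 9.35 °C to match UV melts.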

[2] = melting temperature; fluorescence melt of hairpins on a sequencing array, two-state fit, raised by 9.35 °C to match UV melts; settings: sodium 0.088 M
How it was run: as §1

| Sequence | folding enthalpy [1] | Tm [2] |
| --- | --- | --- |
| GAGATGCGAAAGCACTC (((.(((....)))))) | -19.2 kcal/mol | 48.4 °C |
| GATCGACTGCTCGATC ((((((....)))))) | -43.4 kcal/mol | 50.9 °C |
| GAGGAGGAAACTCCTC ((((((....)))))) | -31.2 kcal/mol | 55.9 °C |
| GGGAGGAAACTCCC (((((....))))) | -33.5 kcal/mol | 56 °C |
| GATCTTCTATAAGATC ((((((....)))))) | -30.3 kcal/mol | 43.5 °C |
| GGGGCGGGAAACCGCCTC (.(((((....))))).) | -12 kcal/mol | 60.5 °C |
| GGGCTTGGAAACAGGCTC (.((.((....)).)).) | -24.4 kcal/mol | 38.3 °C |
| GCGTAACGAAAGTTGCGC (((.(((....))).))) | -53 kcal/mol | 63 °C |
| GACCAACGAAAGTTCGTC (((.(((....))).))) | -24.4 kcal/mol | 34.9 °C |
| GTAATCCGAAAGGACTAC (((.(((....))).))) | -25.6 kcal/mol | 37.9 °C |
| GCCGGGCGAAAGCTAGGC (((..((....))..))) | -34.4 kcal/mol | 66.6 °C |
| GGATCGGGAAACTGATCC (((((.(....).))))) | -39.1 kcal/mol | 52.4 °C |
| GCCTTGCGAAAGCCAGGC ((((.((....)).)))) | -31.4 kcal/mol | 62.6 °C |
| GCCGTACGAAAGTAAGGC (((.(((....))).))) | -36.6 kcal/mol | 60.1 °C |
| GTTTGTGCGAAAGCAAAC (((..(((....)))))) | -18.2 kcal/mol | 41.5 °C |
| GCACACCGAAAGGTCTGC (((.(((....))).))) | -26.5 kcal/mol | 47 °C |
| GATCATTGCCATGATC ((((((....)))))) | -39.3 kcal/mol | 46.4 °C |
| GCCTGAGGAAACTTGGGC (((..((....))..))) | -29 kcal/mol | 42.3 °C |
| CGAGATCGGAAACGATCG (((..(((....)))))) | -20 kcal/mol | 51.6 °C |
| GTGGCTGCGAAAGCACAC (((..(((....)))))) | -11.5 kcal/mol | 47.8 °C |
| GACCCCGAAAGGGTCGTC ((((((....)))..))) | -24.6 kcal/mol | 58.2 °C |
| GTCTGCGAAAGCATGAC ((((((....))).))) | -23.5 kcal/mol | 52.7 °C |
| GCCGGCGAAAGCCTCGGC ((((((....)))..))) | -19.9 kcal/mol | 53.3 °C |

| Sequence | folding enthalpy [1] | Tm [2] |
| --- | --- | --- |
| GTCCAACGAAAGTTCGAC (((.(((....))).))) | -27 kcal/mol | 35.9 °C |
| GCAGGGGGAAACCTCTGC ((((.((....)).)))) | -39.1 kcal/mol | 55 °C |
| GGGTCGGGAAACCAACCC ((((.((....)).)))) | -35.2 kcal/mol | 47.1 °C |
| GTTTCCGAAAGGATTAAC ((((((....)))..))) | -11.6 kcal/mol | 28.6 °C |
| GAAGCCGAAAGGCAATTC ((((((....)))..))) | -13.7 kcal/mol | 39.6 °C |
| GATCGGCAACCGATC ((((((...)))))) | -36.7 kcal/mol | 54.6 °C |
| GCTTTTCGAAAGAAAGC (((.(((....)))))) | -25.1 kcal/mol | 44.5 °C |
| GTATCCGGAAACGGGTAC (((.(((....))).))) | -42.2 kcal/mol | 51.3 °C |
| GAGGGCGAAAGCCTCTC ((((((....))).))) | -16.1 kcal/mol | 53.2 °C |
| GTCACTCCGAAAGGAGAC (((..(((....)))))) | -8.95 kcal/mol | 31.6 °C |
| GGCAACGAAAGTTAGCC ((((((....))).))) | -37.5 kcal/mol | 53.9 °C |
| GATGGAGGAAACTCCATC (((((((....))))))) | -38.5 kcal/mol | 59 °C |
| GCTTGCGAAAGCAGAAGC ((((((....)))..))) | -21.7 kcal/mol | 47.2 °C |
| GGTTCGCCGAAAGGCACC (((..(((....)))))) | -8.49 kcal/mol | 30.1 °C |
| GGAGAGCGAAAGCTTTCC (((.(((....))).))) | -31.6 kcal/mol | 53.6 °C |
| GGTCGTCGAAAGACACC (((.(((....)))))) | -22.1 kcal/mol | 52.1 °C |
| GTCACCACGAAAGTGGAC (((..(((....)))))) | -7.89 kcal/mol | 31.1 °C |
| GATCAGGCCCTGATC ((((((...)))))) | -33.9 kcal/mol | 50.1 °C |
| GATCCCGGAAACGGAATC (((.(((....))).))) | -24.7 kcal/mol | 40.1 °C |
| GATCTGCAAGCAGATC ((((((....)))))) | -40.2 kcal/mol | 57.6 °C |
| GTGAATGAAAATTCAC ((((((....)))))) | -29.8 kcal/mol | 52.3 °C |
| GACCGACGAAAGTCCGTC (((.(((....))).))) | -23.9 kcal/mol | 43.1 °C |
| GCACGTCGAAAGACTGC (((.(((....)))))) | -27.5 kcal/mol | 56.5 °C |

| Sequence | folding enthalpy [1] | Tm [2] |
| --- | --- | --- |
| CCTGAGAAATCAGG (((((....))))) | -19.4 kcal/mol | 44.8 °C |
| GATCTCGCCGAGATC ((((((...)))))) | -37 kcal/mol | 55.2 °C |
| GAGATACGAAAGTAACTC (((.(((....))).))) | -26 kcal/mol | 44.7 °C |
| CGACCGGAAACGGTTCG ((((((....))).))) | -20.1 kcal/mol | 49.2 °C |
| GATCCAAAATGGATC ((((((...)))))) | -31.5 kcal/mol | 48.9 °C |
| GGATAAGAAATTATCC ((((((....)))))) | -27.6 kcal/mol | 42.1 °C |
| GATCTGCTTGCAGATC ((((((....)))))) | -40.1 kcal/mol | 67.3 °C |
| GCTTTAGGAAACTAAGGC ((.((((....)))).)) | -27.7 kcal/mol | 37 °C |
| CATCGGAAACGATG (((((....))))) | -25.8 kcal/mol | 53.5 °C |
| GGTCCAGGAAACTGGATC (.(((((....))))).) | -32.1 kcal/mol | 49.7 °C |
| GTGAACGGAAACGTTTAC ((.((((....)))).)) | -29.6 kcal/mol | 46.9 °C |
| GAGTCCGAAAGGATCCTC ((((((....)))..))) | -12.1 kcal/mol | 34.1 °C |
| GCCAAAGGAAACTTTGAC (.(((((....))))).) | -21.9 kcal/mol | 32.3 °C |
| CGTTGCGGAAACGCTACG (((.(((....))).))) | -33.4 kcal/mol | 56 °C |
| GCATGAGGAAACTCATAC (.(((((....))))).) | -17.2 kcal/mol | 32.6 °C |
| GGAGAAGGAAACTCCTCC ((((.((....)).)))) | -22.6 kcal/mol | 36 °C |
| GATCGCCACAGCGATC ((((((....)))))) | -38.2 kcal/mol | 68.8 °C |
| GCGAGCGAAAGCTACCGC ((((((....)))..))) | -18.8 kcal/mol | 48.1 °C |
| GCCCACGAAAGTGCAGGC ((((((....)))..))) | -28.1 kcal/mol | 50.1 °C |
| GACCACGAAAGTGAAGTC ((((((....)))..))) | -21.7 kcal/mol | 40.2 °C |
| GGGTTGGGAAACTAACCC (((((.(....).))))) | -40.6 kcal/mol | 50.6 °C |
| GTGTCAGCGAAAGCTCAC (((..(((....)))))) | -15.3 kcal/mol | 39 °C |
| GATCATCGCAATGATC ((((((....)))))) | -39.1 kcal/mol | 48.3 °C |

| Sequence | folding enthalpy [1] | Tm [2] |
| --- | --- | --- |
| GTATCAGGAAACCGATAC (((((.(....).))))) | -30.7 kcal/mol | 38.1 °C |
| GATCTGTATCCAGATC ((((((....)))))) | -40.3 kcal/mol | 47.4 °C |
| ACCTAGAAATAGGT (((((....))))) | -11.8 kcal/mol | 36.8 °C |
| GCTTGGCGAAAGCTATGC ((.(.((....)).).)) | -15.6 kcal/mol | 47.9 °C |
| GATCGGGCTACCGATC ((((((....)))))) | -36.7 kcal/mol | 67.7 °C |
| GTTGACCGAAAGGTAAC (((.(((....)))))) | -16.4 kcal/mol | 38.1 °C |
| GATCAGATTACTGATC ((((((....)))))) | -30.3 kcal/mol | 50 °C |
| GTAAGCCGAAAGGCGTAC (((.(((....))).))) | -14.1 kcal/mol | 54.4 °C |
| GGCATCGAAAGATATGCC ((((((....)))..))) | -28.1 kcal/mol | 47.5 °C |
| GCGACTCATCGC ((((....)))) | -24.5 kcal/mol | 49 °C |
| GTGCCCGGAAACGGGTAC ((.((((....)))).)) | -30 kcal/mol | 62.9 °C |
| GACATCACGAAAGTGGTC (((..(((....)))))) | -14.5 kcal/mol | 34.7 °C |
| GATCTCCAGCGAGATC ((((((....)))))) | -30.6 kcal/mol | 50 °C |
| GTCGACCGAAAGGTAGAC (((.(((....))).))) | -36.4 kcal/mol | 59.8 °C |
| GTCCCCGAAAGGGGTGAC ((((((....)))..))) | -8.1 kcal/mol | 45 °C |
| GAGACTGGAAACAGTCTC (((((((....))))))) | -40.3 kcal/mol | 64.8 °C |
| GAGTGCGAAAGCACCTC ((((((....))).))) | -10.3 kcal/mol | 54.8 °C |
| GGACTCGAAAGAGTTTCC ((((((....)))..))) | -13.8 kcal/mol | 36.8 °C |
| GGAAAGCCGAAAGGCTCC (((..(((....)))))) | -11.2 kcal/mol | 42.2 °C |
| GCGATCGTTCGC ((((....)))) | -29 kcal/mol | 50.4 °C |
| CATTCGAAAGAATG (((((....))))) | -23.2 kcal/mol | 49.7 °C |
| GGTCAACCGAAAGGTACC (((..(((....)))))) | -15.9 kcal/mol | 35.1 °C |
| GAGAGCGGAAACACTCTC (((((.(....).))))) | -28.1 kcal/mol | 43 °C |
